From ChEMBL document CHEMBL1157378, “Role for cell density in antifungal drug resistance in Candida albicans biofilms” (2007)
≈ marks a conversion by molar mass, not a printed value.

Columns and labels:
Type in all cases: functional
Candida albicans [1] = assay: Antimicrobial activity against Chk1 deficient Candida albicans CHK21 dissociated biofilms at cell density of 10^8 cells/ml after 24 hrs by XTT assay; details: CHK21, 24 h
Outline: (§1)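 Biofilms grown from 1 x 10^6 cells/ml in RPMI on polystyrene 96-well plates, 48 h at 37°C in a moist chamber, then washed and scraped into 100 µl RPMI. Cells used undiluted (about 2 x 10^8 cells/ml equivalent) or diluted to a low density set against an A600 standard curve. A twofold drug series was added for 24 h at 37°C. Read-out was XTT/menadione at 490 nm.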

Candida albicans [2] = assay: Antimicrobial activity against fluconazole-resistant Candida albicans FH5 dissociated biofilms at cell density of 10^8 cells/ml after 24 hrs by XTT assay; details: FH5, 24 h
Outline: (§2)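 Polystyrene-well biofilms (48 h, 37°C) washed, then broken up in 100 µl RPMI by scraping and aspiration. Cells used undiluted (about 2 x 10^8 cells/ml equivalent) or adjusted by A600 against a hemacytometer-calibrated yeast standard curve. Drug exposure at 37°C for 48 h (caspofungin 24 h), then XTT/menadione read at 490 nm.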

Candida albicans [3] = assay: Antimicrobial activity against Candida albicans GDH2346 dissociated biofilms at cell density of 10^8 cells/ml after 24 hrs by XTT assay; details: GDH2346, 24 h; outline: as §1
Candida albicans [4] = assay: Antimicrobial activity against Candida albicans FH1 at planktonic cell density of 10^8 cells/ml after 24 hrs by XTT assay; details: FH1, 24 h
Outline: (§3)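 Planktonic yeast grown in YNB with 50 mM glucose at room temperature with shaking, subcultured to about 2 x 10^8 cells/ml, then washed and resuspended in MOPS-buffered RPMI 1640 with L-glutamine at the stated density. 100 µl of cells was mixed with 100 µl of a twofold drug series (prepared at 1,024 to 0.0313 µg/ml) and incubated for 24 h at 37°C. Read-out was XTT with 1 µM menadione at 37°C, absorbance at 490 nm.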

Candida albicans [5] = assay: Antimicrobial activity against Cdr1, Cdr2 and Mdr1 deficient Candida albicans DSY1050 dissociated biofilms at cell density of 10^3 cells/ml after 24 hrs by XTT assay; details: DSY1050, 24 h; outline: as §1
Candida albicans [6] = assay: Antimicrobial activity against Candida albicans SC5314 at planktonic cell density of 10^8 cells/ml after 24 hrs by XTT assay; details: SC5314, 24 h; outline: as §3
Candida albicans [7] = assay: Antimicrobial activity against Chk1 deficient Candida albicans CHK21 dissociated biofilms at cell density of 10^3 cells/ml after 24 hrs by XTT assay; details: CHK21, 24 h; outline: as §2
Candida albicans [8] = assay: Antimicrobial activity against Cdr1, Cdr2 and Mdr1 deficient Candida albicans DSY1050 at planktonic cell density of 10^8 cells/ml after 24 hrs by XTT assay; details: DSY1050, 24 h; outline: as §3
Candida albicans [9] = assay: Antimicrobial activity against Candida albicans SC5314 dissociated biofilms at cell density of 10^3 cells/ml after 24 hrs by XTT assay; details: SC5314, 24 h; outline: as §2
Candida albicans [10] = assay: Antimicrobial activity against Candida albicans GDH2346 at planktonic cell density of 10^3 cells/ml after 24 hrs by XTT assay; details: GDH2346, 24 h; outline: as §3
Candida albicans [11] = assay: Antimicrobial activity against Candida albicans SC5314 intact biofilms after 24 hrs by XTT assay; details: SC5314, 24 h
Outline: (§4)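 Intact biofilms formed from 1 x 10^6 cells/ml in RPMI in polystyrene microtiter wells, 48 h at 37°C in a moist chamber, then washed once and covered with 100 µl RPMI. A twofold drug series was added in the same well for 24 h at 37°C. Metabolic activity was read by XTT (0.5 g/liter, 1 µM menadione, up to 2 h) at 490 nm.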

Candida albicans [12] = assay: Antimicrobial activity against Candida albicans FH1 dissociated biofilms at cell density of 10^3 cells/ml after 24 hrs by XTT assay; details: FH1, 24 h; outline: as §2
Candida albicans [13] = assay: Antimicrobial activity against Cdr1, Cdr2 and Mdr1 deficient Candida albicans DSY1050 at planktonic cell density of 10^3 cells/ml after 24 hrs by XTT assay; details: DSY1050, 24 h; outline: as §3
Candida albicans [14] = assay: Antimicrobial activity against Candida albicans GDH2346 at planktonic cell density of 10^8 cells/ml after 24 hrs by XTT assay; details: GDH2346, 24 h; outline: as §3
Candida albicans [15] = assay: Antimicrobial activity against Candida albicans GDH2346 intact biofilms after 24 hrs by XTT assay; details: GDH2346, 24 h; outline: as §4
Candida albicans [16] = assay: Antimicrobial activity against Chk1 deficient Candida albicans CHK21 at planktonic cell density of 10^8 cells/ml after 24 hrs by XTT assay; details: CHK21, 24 h; outline: as §3
Candida albicans [17] = assay: Antimicrobial activity against Cdr1, Cdr2 and Mdr1 deficient Candida albicans DSY1050 intact biofilms after 24 hrs by XTT assay; details: DSY1050, 24 h; outline: as §4
Candida albicans [18] = assay: Antimicrobial activity against Candida albicans FH1 at planktonic cell density of 10^3 cells/ml after 24 hrs by XTT assay; details: FH1, 24 h
Outline: (§5)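 YNB-grown yeast (50 mM glucose, room temperature, shaken, to ~2 x 10^8 cells/ml) washed into MOPS-buffered RPMI 1640 with L-glutamine and set to the stated density. Exposed to twofold serial drug dilutions (1,024 to 0.0313 µg/ml) at 37°C, 48 h (caspofungin 24 h), with drug-free controls. Read-out: XTT (0.5 g/liter) plus 1 µM menadione, formazan at 490 nm.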

Candida albicans [19] = assay: Antimicrobial activity against Candida albicans SC5314 dissociated biofilms at cell density of 10^8 cells/ml after 24 hrs by XTT assay; details: SC5314, 24 h; outline: as §1
Candida albicans [20] = assay: Antimicrobial activity against fluconazole-resistant Candida albicans FH5 at planktonic cell density of 10^3 cells/ml after 24 hrs by XTT assay; details: FH5, 24 h; outline: as §5
Candida albicans [21] = assay: Antimicrobial activity against Cdr1, Cdr2 and Mdr1 deficient Candida albicans DSY1050 dissociated biofilms at cell density of 10^8 cells/ml after 24 hrs by XTT assay; details: DSY1050, 24 h; outline: as §1
Candida albicans [22] = assay: Antimicrobial activity against fluconazole-resistant Candida albicans FH5 intact biofilms after 24 hrs by XTT assay; details: FH5, 24 h
Outline: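 Biofilm seeded at 1 x 10^6 cells/ml in RPMI in polystyrene microtiter wells and grown 48 h at 37°C in a moist chamber. Washed once and drug added to the same well (twofold dilutions, 1,024 to 0.0313 µg/ml) for 48 h at 37°C (caspofungin 24 h). Read-out: XTT/menadione reduction at 490 nm.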

Candida albicans [23] = assay: Antimicrobial activity against Chk1 deficient Candida albicans CHK21 intact biofilms after 24 hrs by XTT assay; details: CHK21, 24 h; outline: as §4
Candida albicans [24] = assay: Antimicrobial activity against Candida albicans FH1 intact biofilms after 24 hrs by XTT assay; details: FH1, 24 h; outline: as §4
Candida albicans [25] = assay: Antimicrobial activity against Candida albicans FH1 dissociated biofilms at cell density of 10^8 cells/ml after 24 hrs by XTT assay; details: FH1, 24 h; outline: as §1
Candida albicans [26] = assay: Antimicrobial activity against fluconazole-resistant Candida albicans FH5 at planktonic cell density of 10^8 cells/ml after 24 hrs by XTT assay; details: FH5, 24 h; outline: as §5
Candida albicans [27] = assay: Antimicrobial activity against Chk1 deficient Candida albicans CHK21 at planktonic cell density of 10^3 cells/ml after 24 hrs by XTT assay; details: CHK21, 24 h; outline: as §5
Candida albicans [28] = assay: Antimicrobial activity against Candida albicans SC5314 at planktonic cell density of 10^3 cells/ml after 24 hrs by XTT assay; details: SC5314, 24 h; outline: as §3
Candida albicans [29] = assay: Antimicrobial activity against fluconazole-resistant Candida albicans FH5 dissociated biofilms at cell density of 10^3 cells/ml after 24 hrs by XTT assay; details: FH5, 24 h; outline: as §2
Candida albicans [30] = assay: Antimicrobial activity against Candida albicans GDH2346 dissociated biofilms at cell density of 10^3 cells/ml after 24 hrs by XTT assay; details: GDH2346, 24 h; outline: as §1

For `CC[C@H](C)C[C@H](C)CCCCCCCCC(=O)N[C@H]1C[C@@H](O)[C@@H](NCCN)NC(=O)[C@@H]2[C@@H](O)CCN2C(=O)[C@H]([C@H](O)CCN)NC(=O)[C@H]([C@H](O)[C@@H](O)c2ccc(O)cc2)NC(=O)[C@@H]2C[C@@H](O)CN2C(=O)[C@H]([C@@H](C)O)NC1=O` [CASPOFUNGIN], the MIC80 (Candida albicans [1]) was > 32 µg/mL, the MIC80 (Candida albicans [2]) was > 32 µg/mL and the MIC80 (Candida albicans [3]) was > 32 µg/mL. For the same compound, the MIC80 (Candida albicans [4]) was > 32 µg/mL, the MIC80 (Candida albicans [5]) was 0.25 µg/mL (≈ 0.229 µM) and the MIC80 (Candida albicans [6]) was > 32 µg/mL. For the same compound, the MIC80 (Candida albicans [7]) was 0.5 µg/mL (≈ 0.457 µM), the MIC80 (Candida albicans [8]) was > 32 µg/mL and the MIC80 (Candida albicans [9]) was 0.5 µg/mL (≈ 0.457 µM). For the same compound, the MIC80 (Candida albicans [10]) was 0.125 µg/mL (≈ 0.114 µM), the MIC80 (Candida albicans [11]) was > 32 µg/mL and the MIC80 (Candida albicans [12]) was 0.5 µg/mL (≈ 0.457 µM). The MIC80 (Candida albicans [13]) was 0.25 µg/mL (≈ 0.229 µM), the MIC80 (Candida albicans [14]) was > 32 µg/mL and the MIC80 (Candida albicans [15]) was > 32 µg/mL. For the same compound, the MIC80 (Candida albicans [16]) was > 32 µg/mL, the MIC80 (Candida albicans [17]) was > 32 µg/mL and the MIC80 (Candida albicans [18]) was 0.5 µg/mL (≈ 0.457 µM). The MIC80 (Candida albicans [19]) was > 32 µg/mL, the MIC80 (Candida albicans [20]) was 0.5 µg/mL (≈ 0.457 µM) and the MIC80 (Candida albicans [21]) was > 32 µg/mL. The MIC80 (Candida albicans [22]) was > 32 µg/mL, the MIC80 (Candida albicans [23]) was > 32 µg/mL and the MIC80 (Candida albicans [24]) was > 32 µg/mL. For the same compound, the MIC80 (Candida albicans [25]) was > 32 µg/mL, the MIC80 (Candida albicans [26]) was > 32 µg/mL and the MIC80 (Candida albicans [27]) was 0.5 µg/mL (≈ 0.457 µM). For the same compound, the MIC80 (Candida albicans [28]) was 0.25 µg/mL (≈ 0.229 µM), the MIC80 (Candida albicans [29]) was 0.5 µg/mL (≈ 0.457 µM) and the MIC80 (Candida albicans [30]) was 0.25 µg/mL (≈ 0.229 µM).
